Results from different studies.

SMILES | host | sample | route | dose | setting | Tmax
Cc1cc2sc(N)nc2c2cccnc12 | female BALB/c mouse | plasma | intraperitoneal | 30 mg/kg | single dose | 15 min
C[C@@H](N[C@H]1CCN(c2ccc(CC(=O)O)cc2)C1)c1cccc2ccccc12 | male CD-1 mouse | plasma | subcutaneous | 3 mg/kg | single dose | 60 min
CC(=O)O[C@@]12CO[C@@H]1C[C@H](O)[C@@]1(C)C(=O)[C@H](O)C3=C(C)[C@@H](OC(=O)[C@H](O)[C@@H](NC(=O)OC(C)(C)C)c4ccccc4)C[C@@](O)([C@@H](OC(=O)c4ccccc4)[C@H]21)C3(C)C | male Kunming mouse | liver | oral | 20 mg/kg |  | 30 min
Nc1ncn([C@H]2C[C@H](O)[C@@H](CO)O2)c(=O)n1 | female C57BL/6 mouse | plasma | oral | 0.4 mg/kg |  | 4.98 min
COc1cc2c(NC3CCN(CCCC(=O)NCCCCCCCCCCCC(=O)N[C@H](C(=O)N4C[C@H](O)C[C@H]4C(=O)NCc4ccc(-c5scnc5C)cc4)C(C)(C)C)CC3)nc(N3CCC(F)(F)CC3)nc2cc1OCCCN1CCCC1 | male C57BL/6 mouse | plasma | intraperitoneal | 50 mg/kg | single dose | 30 min
Cc1c(C(=O)O)ccc2c3n(nc12)[C@@H]1[C@H](C3)N(CC2CC2)[C@@]2(C(=O)Nc3cc(Cl)ccc32)[C@H]1c1cccc(Cl)c1F | female mouse | plasma | oral | 5 mg/kg |  | 282 min
C[C@@H](NCCCc1cccc(C(F)(F)F)c1)c1cccc2ccccc12 | male CD-1 mouse | plasma | subcutaneous | 3 mg/kg | single dose | 15 min
CC(C(=O)Nc1c(F)cccc1F)N1CCN(c2ccccc2)CC1 (centres unmarked) | female C57BL/6 mouse | brain | intraperitoneal | 10 mg/kg |  | 15 min
CCN1CCN(Cc2ccc(NC(=O)c3ccc(C)c(NC(=O)c4cncc(-c5cccs5)c4)c3)cc2C(F)(F)F)CC1 | mouse | plasma | intraperitoneal | 20 mg/kg | single dose | 30 min
CCOc1ccc(N(C)S(=O)(=O)c2cc(Cl)sc2C(=O)Nc2cc(Cl)cc(C(=O)O)c2)cc1OC | male C57BL/6 mouse | plasma | intraperitoneal | 10 mg/kg |  | 15 min
C=CS(=O)(=O)c1ccc(Nc2nc(OCC3CCCCC3)c3nc[nH]c3n2)cc1 | male BALB/c mouse | plasma | intraperitoneal | 20 mg/kg | single dose | 4.8 min
